Results: ChEMBL document CHEMBL2424539, “Identification, synthesis and evaluation of substituted benzofurazans as inhibitors of CREB-mediated gene transcription” (Bioorg Med Chem Lett, 2013)

Test system: HEK-293T
Assay: Selectivity ratio of IC50 for CREB (unknown origin)-mediated gene transcription in HEK293T cells to IC50 for CREB-KID/CBP-KIX domain interaction (unknown origin)
Format: cell-based
Details: Homo sapiens

Structure (SMILES)	Ratio IC50
O=[N+]([O-])c1ccc(Nc2ccc(Cl)cc2)c2nonc12	2

Test system: HEK-293T
Assay: Selectivity ratio of IC50 for Herpesvirus VP16-CREB (unknown origin)-mediated gene transcription in HEK293T cells to IC50 for CREB (unknown origin)-mediated gene transcription in HEK293T cells
Format: cell-based
Details: not given

Structure (SMILES)	Ratio IC50
O=[N+]([O-])c1ccc(Sc2cccc[n+]2[O-])c2nonc12	3

Test system: not listed separately
Assay: Inhibition of Herpesvirus VP16-CREB (unknown origin)-mediated gene transcription in HEK293T cells by luciferase reporter gene assay
Format: cell-based
Details: HEK-293T
In short: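 HEK 293T cells cotransfected with VP16-CREB plus CRE-RLuc, treated with graded compound concentrations without forskolin stimulation, then lysed and RLuc activity read and normalized to protein (RLU/μg protein). IC50 in μM, mean ± SD of at least two independent experiments run in triplicate; top concentration 50 or 100 μM.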

Structure (SMILES)	IC50
O=[N+]([O-])c1ccc(Nc2ccc(Cl)cc2)c2nonc12	> 100 µM
Nc1ccc(Nc2ccc(Cl)cc2)c2nonc12	> 50 µM
O=[N+]([O-])c1ccc(Sc2cccc[n+]2[O-])c2nonc12	6.14 µM
O=[N+]([O-])c1ccc(Sc2ccccn2)c2nonc12	13.2 µM

Test system: not listed separately
Assay: Inhibition of CREB (unknown origin)-mediated gene transcription in HEK293T cells preincubated for 30 mins followed by forskolin addition measured after 5 hrs by luciferase reporter gene assay
Format: cell-based
Details: Homo sapiens, HEK-293T
In short: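 HEK 293T cells transfected with CRE-RLuc (RLuc driven by three tandem CRE copies), treated with graded compound concentrations for 30 min, then stimulated with forskolin (10 μM) for another 5 h. Cells lysed and RLuc activity read, normalized to protein (RLU/μg protein). Stocks in DMSO (one in DMF). IC50 in μM, mean ± SD of at least two independent experiments run in triplicate; top concentration 50 or 100 μM.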

Structure (SMILES)	IC50
Nc1ccc(Nc2ccc(Cl)cc2)c2nonc12	50 µM
O=C(Nc1ccc(Cl)cc1)c1ccc([N+](=O)[O-])c2nonc12	> 50 µM
O=[N+]([O-])c1cc(NCc2cccc3nonc23)ccc1Cl	> 50 µM

Second part, the compound after the results:

IC50	Structure (SMILES)
13.7 µM	O=[N+]([O-])c1ccc(Nc2ccc(Cl)cc2)c2nonc12
2.09 µM	O=[N+]([O-])c1ccc(Sc2cccc[n+]2[O-])c2nonc12
9.42 µM	O=[N+]([O-])c1ccc(Sc2ccccn2)c2nonc12
> 50 µM	O=[N+]([O-])c1ccc(CNc2ccc(Cl)cc2)c2nonc12

Target: not listed separately
Assay: (§1) Inhibition of CREB-KID/CBP-KIX domain interaction (unknown origin) after 20 hrs by luciferase reporter gene assay
Parameters: species or system Homo sapiens
Details: not given
In short: (§2)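 Split Renilla luciferase complementation assay: RLucC-KIX and KID-RLucN fusions mixed with graded compound concentrations at 4 °C for 20 h, then residual RLuc activity measured. Stocks in DMSO (one in DMF). IC50 in μM, mean ± SD of at least two independent experiments run in duplicate; top concentration 50 or 100 μM.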

Structure (SMILES)	IC50
Nc1ccc(Nc2ccc(Cl)cc2)c2nonc12	50 µM
O=C(Nc1ccc(Cl)cc1)c1ccc([N+](=O)[O-])c2nonc12	0.17 µM
O=[N+]([O-])c1cc(NCc2cccc3nonc23)ccc1Cl	> 50 µM

Second part, the compound after the results:

IC50	Structure (SMILES)
7.14 µM	O=[N+]([O-])c1ccc(Nc2ccc(Cl)cc2)c2nonc12
0.36 µM	O=[N+]([O-])c1ccc(Sc2cccc[n+]2[O-])c2nonc12
0.41 µM	O=[N+]([O-])c1ccc(Sc2ccccn2)c2nonc12
13.1 µM	O=[N+]([O-])c1ccc(CNc2ccc(Cl)cc2)c2nonc12

Species: Homo sapiens
Assay: as §1
Details: not given
In short: as §2

Structure (SMILES)	inhibition
O=[N+]([O-])c1ccc(Sc2cccc[n+]2[O-])c2nonc12	Dose-dependent effect
